The source made the active and inactive calls. No cut-off for these calls is given here.
Experiments:
PRMT5/MEP50 complex [1] = target: T1, PRMT5/MEP50 complex (Homo sapiens, UniProt O14744); test: Inhibition of full-length human N-terminal FLAG-tagged PRMT5/full length N-terminal His6-tagged MEP50 (unknown origin) expressed in baculovirus infected Sf9 insect cells assessed as reduction of S-adenosyl-L-homocysteine formation using human recombinant histone H2A (1 to 130 residues) and S-adenosyl-L-methionine as substrate after 60 mins by rapidfire mass spectrometry analysis
How it was run: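 PRMT5–MEP50 complex at 5.0 nM in assay; recombinant human histone H2A as substrate. Read-out is the decrease in SAM→SAH conversion, measured by RapidFire high-throughput mass spectrometry. IC50 reported as mean of n ≥ 2.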

A549 = test: Cytotoxicity against human A549 cells assessed as cell viability up to 10 uM incubated for 48 hrs by Hoechst staining based fluorescence microscopic analysis; settings: a549, 48 h
[2] = target: Protein arginine N-methyltransferase 5 (Homo sapiens, UniProt O14744); test: Inhibition of PRMT5 in human A549 cells assessed as reduction in arginine dimethylation of SmD1/3 after 48 hrs by Hoechst Stain/ CellMask Deep Red Stain based immunohistochemistry method; format: cell-based
How it was run: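 A549 cells treated with compound for 48 h (2 days). Symmetric arginine dimethylation of SmD1/3 measured by immunofluorescence microscopy as the nuclear/cytoplasmic intensity ratio, normalized to DMSO control. Concentration–response curves; mean ± SE of at least three replicates (n ≥ 3).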

[3] = target: Histone-lysine N-methyltransferase SETD1B (Homo sapiens) (UniProt Q9UPS6); test: Inhibition of recombinant human N- terminal GST-tagged SET1B (1629 to 1923 residues) expressed in Escherichia coli using core histone as substrate at 10 uM by radiometric HotSpot assay relative to control
How it was run: (§1)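 Selectivity panel of 21 purified recombinant human arginine and lysine methyltransferases. Compound tested at a single 10 μM concentration; percent inhibition of each enzyme reported.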

PRMT5/MEP50 complex [4] = target: T1, PRMT5/MEP50 complex; test: Binding affinity to N-terminal FLAG-tagged human PRMT5 (1 to 637 residues)/N-terminal thrombin His-tagged MEP50 (2 to 342 residues) expressed in baculovirus infected Sf21 cells by streptavidin coated sensor chip based surface plasmon resonance analysis
Homo sapiens [5] = species on record: Homo sapiens; test: Inhibition of recombinant human N-terminal His-tagged MLL1 (3745 to 3969 residues)/human WDR5 (22 to 334)/human RbBP5 (1 to 538)/human Ash2L (2 to 534)/human DPY30 (1 to 99) expressed in Escherichia coli using nucleosome as substrate at 10 uM by radiometric HotSpot assay relative to control; how it was run: as §1
[6] = target: Histone-lysine N-methyltransferase 2D (Homo sapiens) (UniProt O14686); test: Inhibition of recombinant human N- terminal His-tagged MLL2 (5319 to 5537 residues) expressed in Escherichia coli using core histone as substrate at 10 uM by radiometric HotSpot assay relative to control; how it was run: as §1
[7] = target: Histone-lysine N-methyltransferase SETD7 (Homo sapiens) (UniProt Q8WTS6); test: Inhibition of recombinant human full length C-terminal His-tagged SETD7 expressed in Escherichia coli using core histone as substrate at 10 uM by radiometric HotSpot assay relative to control; how it was run: as §1
[8] = target: T2, PRMT5/MEP50 complex (Homo sapiens) (UniProt O14744+Q9BQA1); test: Non-competitive inhibition of full-length human N-terminal FLAG-tagged PRMT5/full length N-terminal His6-tagged MEP50 (unknown origin) expressed in baculovirus infected Sf9 insect cells assessed as reduction of S-adenosyl-L-homocysteine formation using human recombinant histone H2A (1 to 130 residues) and varying concentrations of S-adenosyl-L-methionine as substrate after 80 mins by rapidfire mass spectrometry analysis
Homo sapiens [9] = species on record: Homo sapiens; test: Inhibition of recombinant human N-terminal His-tagged EZH2 (2 to 746)/human recombinant AEBP2 (2 to 517)/human recombinant EED (2 to 441)/human recombinant RbAp48 (2 to 425)/human recombinant SUZ12 (2 to 739) expressed in baculovirus infected insect cells using core histone as substrate at 10 uM by radiometric HotSpot assay relative to control; how it was run: as §1
[10] = target: Protein arginine N-methyltransferase 3 (Homo sapiens) (UniProt O60678); test: Inhibition of recombinant human His-tagged PRMT3 (2 to end residues) expressed in Escherichia coli using histone H4 as substrate at 10 uM by radiometric HotSpot assay relative to control; how it was run: as §1
[11] = target: T2, PRMT5/MEP50 complex (Homo sapiens); test: Competitive inhibition of full-length human N-terminal FLAG-tagged PRMT5/full length N-terminal His6-tagged MEP50 (unknown origin) expressed in baculovirus infected Sf9 insect cells assessed as reduction of S-adenosyl-L-homocysteine formation using varying concentrations of human recombinant histone H2A (1 to 130 residues) and S-adenosyl-L-methionine as substrate after 80 mins by rapidfire mass spectrometry analysis
[12] = target: Histone-lysine N-methyltransferase KMT5B (Homo sapiens) (UniProt Q4FZB7); test: Inhibition of recombinant human N-terminal GST-tagged SUV420H1 (2 to 393 residues ) expressed in baculovirus infected Sf9 cells using core histone as substrate at 10 uM by radiometric HotSpot assay relative to control; how it was run: as §1
[13] = target: Histone-lysine N-methyltransferase SETD2 (Homo sapiens) (UniProt Q9BYW2); test: Inhibition of recombinant human N-terminal GST-tagged SETD2 (1433 to 1711 residues) expressed in Escherichia coli using nucleosome as substrate at 10 uM by radiometric HotSpot assay relative to control; how it was run: as §1
[14] = target: Protein arginine N-methyltransferase 1 (Homo sapiens) (UniProt Q99873); test: Inhibition of recombinant human GST-tagged PRMT1 (2 to end residues) expressed in Escherichia coli using histone H4 as substrate at 10 uM by radiometric HotSpot assay relative to control; how it was run: as §1
[15] = target: Protein arginine N-methyltransferase 7 (Homo sapiens) (UniProt Q9NVM4); test: Inhibition of recombinant human N-terminal His-tagged full length PRMT7 (2 to 692 residues) expressed in baculovirus system using GST-GAR as substrate at 10 uM by radiometric HotSpot assay relative to control; how it was run: as §1
[16] = target: Histone-lysine N-methyltransferase EHMT2 (Homo sapiens) (UniProt Q96KQ7); test: Inhibition of N-terminal GST-fused recombinant human EHMT2 (786 to 1210 residues) expressed in Escherichia coli using histone H3 (1 to 21) as substrate at 10 uM by radiometric HotSpot assay relative to control; how it was run: as §1
[17] = target: Histone-lysine N-methyltransferase PRDM9 (Homo sapiens) (UniProt Q9NQV7); test: Inhibition of recombinant human N-terminal GST-tagged PRDM9 (2 to 414 residues) expressed in baculovirus infected Sf9 cells using histone H3 as substrate at 10 uM by radiometric HotSpot assay relative to control; how it was run: as §1
[18] = target: Protein arginine N-methyltransferase 6 (Homo sapiens) (UniProt Q96LA8); test: Inhibition of recombinant human His-tagged PRMT6 (2 to end residues) expressed in Escherichia coli using histone H3 as substrate at 10 uM by radiometric HotSpot assay relative to control; how it was run: as §1
[19] = target: Histone-lysine N-methyltransferase, H3 lysine-79 specific (Homo sapiens) (UniProt Q8TEK3); test: Inhibition of recombinant human N-terminal GST-tagged DOT1L (1 to 416 residues) expressed in Escherichia coli using nucleosome as substrate at 10 uM by radiometric HotSpot assay relative to control; how it was run: as §1
[20] = target: Histone-arginine methyltransferase CARM1 (Homo sapiens) (UniProt Q86X55); test: Inhibition of recombinant human FLAG-tagged PRMT4 (2 to end residues) expressed in FreeStyle HEK293-F cells using histone H3 as substrate at 10 uM by radiometric HotSpot assay relative to control; how it was run: as §1
[21] = target: Histone-lysine N-methyltransferase SUV39H2 (Homo sapiens) (UniProt Q9H5I1); test: Inhibition of recombinant human C-terminal His-tagged SUV39H2 (48 to 410 residues) expressed in Escherichia coli using nucleosome as substrate at 10 uM by radiometric HotSpot assay relative to control; how it was run: as §1
[22] = target: N-lysine methyltransferase SMYD2 (Homo sapiens) (UniProt Q9NRG4); test: Inhibition of recombinant human N-terminal His-tagged SMYD2 (2 to 433 residues) expressed in Escherichia coli using histone H4 as substrate at 10 uM by radiometric HotSpot assay relative to control; how it was run: as §1
[23] = target: N-lysine methyltransferase KMT5A (Homo sapiens) (UniProt Q9NQR1); test: Inhibition of recombinant human GST-tagged SETD8 (195 to 352 residues) expressed in Escherichia coli using nucleosome as substrate at 10 uM by radiometric HotSpot assay relative to control; how it was run: as §1
[24] = target: Protein arginine N-methyltransferase 8 (Homo sapiens) (UniProt Q9NR22); test: Inhibition of recombinant human N-terminal and C-terminal His-tagged PRMT8 (61 to 394 residues) expressed in Escherichia coli using histone H4 as substrate at 10 uM by radiometric HotSpot assay relative to control; how it was run: as §1
[25] = target: T2, PRMT5/MEP50 complex (Homo sapiens); test: Inhibition of recombinat human N-terminal Flag-tagged PRMT5 (2 to 637 residues)/ N-terminal His-tagged MEP50 (2 to 342 residues) (unknown origin) expressed in baculovirus infected Sf9 cells using recombinant human histone H2A (1 to 130 residues) as substrate at 10 uM by radiometric HotSpot assay relative to control; how it was run: as §1
[26] = target: Histone-lysine N-methyltransferase, H3 lysine-36 specific (Homo sapiens) (UniProt Q96L73); test: Inhibition of N-terminal His-tagged recombinant human NSD1 (1538 to 2696 residues) expressed in baculovirus infected insect cells using nucleosome as substrate at expressed in 10 uM by radiometric HotSpot assay relative to control; how it was run: as §1
[27] = target: Histone-lysine N-methyltransferase SUV39H1 (Homo sapiens) (UniProt O43463); test: Inhibition of recombinant human N-terminal fusion protein tagged and C-terminal His-tagged SUV39H1 (44 to 412 residues) expressed in Escherichia coli using nucleosome as substrate at 10 uM by radiometric HotSpot assay relative to control; how it was run: as §1

T1 sequence (O14744 whole entry, the tested form may be a part): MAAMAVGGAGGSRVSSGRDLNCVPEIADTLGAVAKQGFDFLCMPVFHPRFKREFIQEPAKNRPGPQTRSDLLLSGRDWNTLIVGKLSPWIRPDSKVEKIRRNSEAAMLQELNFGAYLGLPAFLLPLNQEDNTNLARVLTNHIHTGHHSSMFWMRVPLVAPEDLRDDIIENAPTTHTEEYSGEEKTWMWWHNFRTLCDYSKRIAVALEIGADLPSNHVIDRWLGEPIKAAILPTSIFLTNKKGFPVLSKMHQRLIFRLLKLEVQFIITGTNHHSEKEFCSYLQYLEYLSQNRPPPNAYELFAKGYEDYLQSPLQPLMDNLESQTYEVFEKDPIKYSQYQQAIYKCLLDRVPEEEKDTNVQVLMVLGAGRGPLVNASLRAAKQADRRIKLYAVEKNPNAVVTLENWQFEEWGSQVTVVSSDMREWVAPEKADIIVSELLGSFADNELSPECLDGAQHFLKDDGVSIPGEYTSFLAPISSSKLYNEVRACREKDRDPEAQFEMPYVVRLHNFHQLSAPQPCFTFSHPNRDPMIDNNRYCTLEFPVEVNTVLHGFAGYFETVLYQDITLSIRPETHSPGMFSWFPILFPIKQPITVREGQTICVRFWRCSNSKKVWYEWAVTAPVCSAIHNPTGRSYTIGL
T1 sequence (Q9BQA1 whole entry, further chain, the tested form may be a part): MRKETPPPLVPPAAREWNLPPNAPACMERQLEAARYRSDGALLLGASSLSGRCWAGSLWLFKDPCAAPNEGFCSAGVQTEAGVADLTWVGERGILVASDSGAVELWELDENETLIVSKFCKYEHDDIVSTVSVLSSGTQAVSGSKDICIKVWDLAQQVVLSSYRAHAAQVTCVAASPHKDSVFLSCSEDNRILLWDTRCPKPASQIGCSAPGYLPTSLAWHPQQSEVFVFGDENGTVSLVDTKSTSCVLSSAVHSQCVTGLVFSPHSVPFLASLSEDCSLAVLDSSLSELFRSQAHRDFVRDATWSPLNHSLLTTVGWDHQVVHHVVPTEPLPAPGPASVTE
Chain of Protein arginine N-methyltransferase 5 (O14744 whole entry): as the sequence (O14744 whole entry, the tested form may be a part) above
Chain of Histone-lysine N-methyltransferase SETD2 (Homo sapiens) (Q9BYW2 whole entry, the tested form may be a part): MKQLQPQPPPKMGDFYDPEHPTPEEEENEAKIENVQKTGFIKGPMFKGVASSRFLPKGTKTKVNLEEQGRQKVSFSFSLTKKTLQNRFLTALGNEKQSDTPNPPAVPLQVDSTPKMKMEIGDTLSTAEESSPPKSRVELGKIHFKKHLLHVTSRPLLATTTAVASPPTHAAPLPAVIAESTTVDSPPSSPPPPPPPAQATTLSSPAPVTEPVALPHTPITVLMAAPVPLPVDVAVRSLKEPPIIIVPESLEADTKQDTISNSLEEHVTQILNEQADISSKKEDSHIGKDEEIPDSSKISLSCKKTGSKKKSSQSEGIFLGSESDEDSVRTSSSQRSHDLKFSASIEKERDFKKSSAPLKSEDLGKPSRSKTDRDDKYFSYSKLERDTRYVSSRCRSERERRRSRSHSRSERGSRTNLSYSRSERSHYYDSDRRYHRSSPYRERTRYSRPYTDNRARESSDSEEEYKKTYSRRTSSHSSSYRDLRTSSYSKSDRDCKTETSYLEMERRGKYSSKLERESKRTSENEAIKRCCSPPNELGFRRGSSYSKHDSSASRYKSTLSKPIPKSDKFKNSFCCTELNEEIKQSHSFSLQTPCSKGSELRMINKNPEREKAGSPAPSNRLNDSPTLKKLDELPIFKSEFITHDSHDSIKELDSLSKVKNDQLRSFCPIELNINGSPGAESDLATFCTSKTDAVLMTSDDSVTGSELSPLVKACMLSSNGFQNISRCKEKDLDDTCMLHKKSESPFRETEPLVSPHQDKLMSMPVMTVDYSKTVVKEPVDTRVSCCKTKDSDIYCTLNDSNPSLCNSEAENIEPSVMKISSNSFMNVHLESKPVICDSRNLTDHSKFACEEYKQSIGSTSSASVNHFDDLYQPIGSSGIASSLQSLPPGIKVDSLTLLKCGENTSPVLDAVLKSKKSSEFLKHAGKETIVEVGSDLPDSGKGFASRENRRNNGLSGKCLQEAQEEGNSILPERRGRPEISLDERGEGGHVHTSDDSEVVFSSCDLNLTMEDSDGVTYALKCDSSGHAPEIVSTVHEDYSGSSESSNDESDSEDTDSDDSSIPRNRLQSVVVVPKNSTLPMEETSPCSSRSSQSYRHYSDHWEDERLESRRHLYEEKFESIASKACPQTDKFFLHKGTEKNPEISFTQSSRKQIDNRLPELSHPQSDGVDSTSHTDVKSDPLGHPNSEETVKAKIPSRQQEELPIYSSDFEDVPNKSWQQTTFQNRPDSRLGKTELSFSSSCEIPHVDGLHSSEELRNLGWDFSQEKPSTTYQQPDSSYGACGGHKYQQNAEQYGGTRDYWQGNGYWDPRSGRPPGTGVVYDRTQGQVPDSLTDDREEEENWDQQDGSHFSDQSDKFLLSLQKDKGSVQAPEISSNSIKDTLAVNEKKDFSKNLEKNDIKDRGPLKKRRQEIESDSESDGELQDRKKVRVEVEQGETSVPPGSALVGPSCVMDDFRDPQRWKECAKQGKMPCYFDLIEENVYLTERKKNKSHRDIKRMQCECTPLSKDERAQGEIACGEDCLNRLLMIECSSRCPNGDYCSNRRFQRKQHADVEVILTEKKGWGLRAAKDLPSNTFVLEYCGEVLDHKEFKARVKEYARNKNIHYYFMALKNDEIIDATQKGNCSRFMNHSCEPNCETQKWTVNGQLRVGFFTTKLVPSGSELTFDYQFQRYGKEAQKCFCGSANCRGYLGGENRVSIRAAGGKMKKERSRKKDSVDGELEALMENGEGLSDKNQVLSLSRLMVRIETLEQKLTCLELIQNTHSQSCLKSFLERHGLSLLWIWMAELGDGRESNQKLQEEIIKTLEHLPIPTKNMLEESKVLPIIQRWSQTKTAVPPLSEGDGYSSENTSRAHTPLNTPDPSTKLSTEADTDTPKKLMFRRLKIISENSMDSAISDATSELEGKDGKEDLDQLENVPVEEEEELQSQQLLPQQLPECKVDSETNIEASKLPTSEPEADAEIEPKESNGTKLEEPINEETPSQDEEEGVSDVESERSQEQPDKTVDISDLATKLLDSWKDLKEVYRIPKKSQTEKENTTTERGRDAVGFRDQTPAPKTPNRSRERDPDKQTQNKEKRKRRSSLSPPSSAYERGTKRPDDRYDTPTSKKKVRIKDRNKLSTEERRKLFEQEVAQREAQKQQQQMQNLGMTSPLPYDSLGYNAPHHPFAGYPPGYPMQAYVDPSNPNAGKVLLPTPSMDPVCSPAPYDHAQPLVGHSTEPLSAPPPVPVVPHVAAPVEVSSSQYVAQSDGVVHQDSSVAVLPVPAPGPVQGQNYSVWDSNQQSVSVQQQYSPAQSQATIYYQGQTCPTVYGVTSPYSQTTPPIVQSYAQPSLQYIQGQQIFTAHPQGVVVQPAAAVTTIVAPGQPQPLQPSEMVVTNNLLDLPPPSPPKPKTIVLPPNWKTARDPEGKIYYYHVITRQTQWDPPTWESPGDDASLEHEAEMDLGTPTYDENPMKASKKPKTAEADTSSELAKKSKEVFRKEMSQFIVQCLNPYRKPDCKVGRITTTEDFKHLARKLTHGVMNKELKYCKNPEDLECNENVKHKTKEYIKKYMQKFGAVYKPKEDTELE
Chain of Protein arginine N-methyltransferase 7 (Homo sapiens) (Q9NVM4 whole entry, the tested form may be a part): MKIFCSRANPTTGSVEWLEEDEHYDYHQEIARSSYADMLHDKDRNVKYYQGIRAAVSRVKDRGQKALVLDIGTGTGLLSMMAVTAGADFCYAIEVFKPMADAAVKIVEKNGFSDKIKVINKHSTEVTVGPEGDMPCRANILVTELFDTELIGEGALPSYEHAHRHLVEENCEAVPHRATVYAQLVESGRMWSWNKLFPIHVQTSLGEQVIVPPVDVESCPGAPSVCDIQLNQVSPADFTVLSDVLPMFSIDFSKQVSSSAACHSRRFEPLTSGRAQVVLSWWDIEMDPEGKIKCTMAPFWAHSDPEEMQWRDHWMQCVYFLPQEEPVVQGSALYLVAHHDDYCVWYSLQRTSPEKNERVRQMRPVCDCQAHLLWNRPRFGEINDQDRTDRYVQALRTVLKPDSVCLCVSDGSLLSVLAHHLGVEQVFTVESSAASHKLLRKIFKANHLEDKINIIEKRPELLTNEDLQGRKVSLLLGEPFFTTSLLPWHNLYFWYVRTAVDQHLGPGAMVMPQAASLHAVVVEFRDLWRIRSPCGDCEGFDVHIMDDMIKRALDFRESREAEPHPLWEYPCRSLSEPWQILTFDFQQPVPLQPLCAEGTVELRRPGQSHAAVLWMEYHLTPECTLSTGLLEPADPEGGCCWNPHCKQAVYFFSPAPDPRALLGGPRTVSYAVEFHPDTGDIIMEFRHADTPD
Chain of Protein arginine N-methyltransferase 6 (Homo sapiens) (Q96LA8 whole entry, looked up, the tested form may be a part): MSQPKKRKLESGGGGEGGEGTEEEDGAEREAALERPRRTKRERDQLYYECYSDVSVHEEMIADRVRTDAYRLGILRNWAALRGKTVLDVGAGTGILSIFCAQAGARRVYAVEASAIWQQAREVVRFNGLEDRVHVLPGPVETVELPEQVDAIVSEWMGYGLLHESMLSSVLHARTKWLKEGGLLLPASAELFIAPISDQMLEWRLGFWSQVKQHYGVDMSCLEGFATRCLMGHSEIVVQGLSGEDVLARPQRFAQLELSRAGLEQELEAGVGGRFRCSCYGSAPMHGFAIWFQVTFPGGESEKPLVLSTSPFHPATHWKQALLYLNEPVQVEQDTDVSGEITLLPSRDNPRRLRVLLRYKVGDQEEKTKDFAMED
Chain of Histone-lysine N-methyltransferase SETD7 (Homo sapiens) (Q8WTS6 whole entry, the tested form may be a part): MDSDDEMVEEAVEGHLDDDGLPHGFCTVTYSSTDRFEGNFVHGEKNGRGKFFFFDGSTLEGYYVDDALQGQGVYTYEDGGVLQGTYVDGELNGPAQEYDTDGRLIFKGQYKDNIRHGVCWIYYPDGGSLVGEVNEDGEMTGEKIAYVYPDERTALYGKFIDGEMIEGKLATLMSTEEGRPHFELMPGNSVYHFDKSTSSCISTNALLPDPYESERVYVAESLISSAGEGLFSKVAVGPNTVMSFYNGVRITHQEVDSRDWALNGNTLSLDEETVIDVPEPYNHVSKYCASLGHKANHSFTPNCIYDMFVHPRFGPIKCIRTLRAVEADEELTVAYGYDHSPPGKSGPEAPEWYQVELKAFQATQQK

NCC[C@H]1CCCN1C[C@H]1O[C@@H](n2cnc3c(N)ncnc32)[C@H](O)[C@@H]1O
IC50 (PRMT5/MEP50 complex [1]): 340 nM

Nc1ncnc2c1ncn2[C@@H]1O[C@H](CN2CCCC23CCNC3)[C@@H](O)[C@H]1O (stereo in doubt; 3a)
IC50 (PRMT5/MEP50 complex [1]): 3300 nM

Nc1ncnc2c1ncn2[C@@H]1O[C@H](CN2CCCC23CCNCC3)[C@@H](O)[C@H]1O
Activity (A549): Non-Toxic
IC50 [2]: 2300 nM
IC50 (PRMT5/MEP50 complex [1]): 52 nM

Nc1ncnc2c1ncn2[C@@H]1O[C@H](CN2CCC3(CCNC3)CC2)[C@@H](O)[C@H]1O
IC50 (PRMT5/MEP50 complex [1]): > 10000 nM

NCC[C@@H]1CCCN1C[C@H]1O[C@@H](n2cnc3c(N)ncnc32)[C@H](O)[C@@H]1O
IC50 [2]: 2400 nM
IC50 (PRMT5/MEP50 complex [1]): 83 nM

Nc1ncnc2c1ncn2[C@@H]1O[C@H](CN2CCC23CCNCC3)[C@@H](O)[C@H]1O
IC50 (PRMT5/MEP50 complex [1]): 370 nM

Nc1ncnc2c1ncn2[C@@H]1O[C@H](CN2CCC3(CCNCC3)CC2)[C@@H](O)[C@H]1O
IC50 (PRMT5/MEP50 complex [1]): > 10000 nM

CN1CCC2(CCCN2C[C@H]2O[C@@H](n3ccc4c(N)ncnc43)[C@H](O)[C@@H]2O)CC1
inhibition [3]: < 25%
Kd (PRMT5/MEP50 complex [4]): 7.6 nM
inhibition (Homo sapiens [5]): < 25%
inhibition [6]: < 25%
inhibition [7]: < 25%
IC50 [2]: 200 nM
inhibition [8]: Active
inhibition (Homo sapiens [9]): < 25%
inhibition [10]: < 25%
inhibition [11]: Active
inhibition [12]: < 25%
inhibition [13]: < 25%
inhibition [14]: < 25%
inhibition [15]: < 25%
inhibition [16]: < 25%
inhibition [17]: < 25%
inhibition [18]: < 25%
inhibition [19]: < 25%
IC50 (PRMT5/MEP50 complex [1]): 48 nM
inhibition [20]: < 25%
inhibition [21]: < 25%
inhibition [22]: < 25%
inhibition [23]: < 25%
inhibition [24]: < 25%
inhibition [25]: > 90%
inhibition [26]: < 25%
inhibition [27]: < 25%

Nc1ncnc2c1ncn2[C@@H]1O[C@H](CN2CCCC23CNC3)[C@@H](O)[C@H]1O
IC50 (PRMT5/MEP50 complex [1]): 740 nM

CC(=O)N1CCC2(CCCN2C[C@H]2O[C@@H](n3cnc4c(N)ncnc43)[C@H](O)[C@@H]2O)CC1
IC50 (PRMT5/MEP50 complex [1]): > 10000 nM

Nc1ncnc2c1ncn2[C@@H]1O[C@H](CN2CCC3(CCNCC3)C2)[C@@H](O)[C@H]1O
IC50 (PRMT5/MEP50 complex [1]): 5400 nM

Nc1ncnc2c1ncn2[C@@H]1O[C@H](CN2CCCC2)[C@@H](O)[C@H]1O
IC50 [2]: > 10000 nM
IC50 (PRMT5/MEP50 complex [1]): 76000 nM

Nc1ncnc2c1ncn2[C@@H]1O[C@H](CN2CCC23CNC3)[C@@H](O)[C@H]1O
IC50 (PRMT5/MEP50 complex [1]): 5100 nM

Nc1ncnc2c1ncn2[C@@H]1O[C@H](CN2CCC(N)CC2)[C@@H](O)[C@H]1O
IC50 (PRMT5/MEP50 complex [1]): > 10000 nM

Nc1ncnc2c1ncn2[C@@H]1O[C@H](CN2CCCC23CCNC3)[C@@H](O)[C@H]1O (stereo in doubt; 3b)
IC50 (PRMT5/MEP50 complex [1]): 2700 nM

Nc1ncnc2c1ncn2[C@@H]1O[C@H](CN2CCCC3(CNC3)C2)[C@@H](O)[C@H]1O
IC50 (PRMT5/MEP50 complex [1]): 530 nM

Nc1ncnc2c1ccn2[C@@H]1O[C@H](CN2CCCC23CCNCC3)[C@@H](O)[C@H]1O
IC50 [2]: 58 nM
inhibition [8]: Active
inhibition [11]: Active
IC50 (PRMT5/MEP50 complex [1]): 9.5 nM

Nc1ncnc2c1ncn2[C@@H]1O[C@H](CN2CCCC23CCCCC3)[C@@H](O)[C@H]1O
IC50 (PRMT5/MEP50 complex [1]): > 10000 nM

— ChEMBL document CHEMBL4725473, “A Chemical Probe for the Methyl Transferase PRMT5 with a Novel Binding Mode” (ACS Med Chem Lett, 2020)
